Test results from ChEMBL document CHEMBL3769399, “Synthesis and cytotoxic activities of some pyrazoline derivatives bearing phenyl pyridazine core as new apoptosis inducers” (Eur J Med Chem, 2016).

Columns and labels:
A549 [1] = test: Antiproliferative activity against human A549 cells assessed as cell viability after 24 hrs by MTT assay; assay type: functional, cell-based; conditions: A549, 24 h
Summary of the method: (§1)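 Monolayers in DMEM (A549) or RPMI (MCF-7) with 10% fetal calf serum, penicillin and streptomycin at 37 °C and 5% CO2. Seeded overnight at 10^3 cells/well, then dosed at 0–100 from a serum-free stock in 1% DMSO diluted in complete medium. After 24 h, viability was read by WST-1 premix at 450 nm and blank-corrected against untreated cells. IC50 given as mean with standard error.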

HepG2 [2] = test: Antiproliferative activity against human HepG2 cells assessed as cell viability after 24 hrs by MTT assay; assay type: functional, cell-based; conditions: HepG2, 24 h
Summary of the method: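 HepG2 grown as monolayer in DMEM plus 10% fetal calf serum and penicillin/streptomycin at 37 °C, 5% CO2. Plated overnight at 10^3 cells/well and exposed 24 h to five levels (0–100) diluted in complete medium from a 1% DMSO stock. WST-1 absorbance at 450 nm gave blank-corrected % viability versus untreated control, from which IC50 was derived.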

[3] = Antiproliferative activity against human Caco2 cells assessed as cell viability after 24 hrs by MTT assay; assay type: functional, cell-based; conditions: Caco-2, 24 h
Summary of the method: (§2)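 CaCo-2 kept in RPMI with 10% fetal calf serum and antibiotics at 37 °C, 5% CO2. Cells were seeded at 10^3 per well overnight, then treated 24 h at 0, 5, 10, 50 and 100, diluted from a stock containing 1% DMSO. Viability came from WST-1 read at 450 nm, blank-subtracted and normalised to untreated cells.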

MCF7 [4] = test: Antiproliferative activity against human MCF7 cells assessed as cell viability after 24 hrs by MTT assay; assay type: functional, cell-based; conditions: MCF7, 24 h; summary of the method: as §1
[5] = Cytotoxicity against HEK293 cells assessed as cell viability at 300 uM after 24 hrs by MTT assay; assay type: cell-based; conditions: human, read-out: Activity
Summary of the method: (§3)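 Human embryonic kidney 293 cells, as normal-cell counterpart, treated at four levels (10, 100, 200, 300). Percentage of viable cells reported with SE at each level, and IC50 estimated.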

[6] = Cytotoxicity against HEK293 cells assessed as cell viability at 200 uM after 24 hrs by MTT assay; assay type: cell-based; conditions: human, read-out: Activity; summary of the method: as §3
MCF7 [7] = test: Induction of necrosis in human MCF7 cells at 10 uM by annexin V-FITC/ethidium homodimer III staining-based flow cytometry relative to control; assay type: functional
Summary of the method: (§4)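 Treated cells at 2–3×10^5/mL were resuspended in 1X binding buffer and stained with FITC-Annexin V (apoptosis) plus Ethidium Homodimer III (necrosis) for 15 min at room temperature in the dark. Buffer was added and FACS was read within 1 h. Percent induction is the compound's apoptotic or necrotic fraction minus that of untreated negative control.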

MCF7 [8] = test: Induction of apoptosis in human MCF7 cells at 10 uM by annexin V-FITC/ethidium homodimer III staining-based flow cytometry relative to control; assay type: functional; summary of the method: as §4
HEK293 = test: Cytotoxicity against HEK293 cells assessed as cell viability after 24 hrs by MTT assay; assay type: cell-based; conditions: Homo sapiens, HEK293, 24 h; summary of the method: as §3
[9] = Cytotoxicity against HEK293 cells assessed as cell viability at 10 uM after 24 hrs by MTT assay; assay type: cell-based; conditions: human, read-out: Activity; summary of the method: as §3
[10] = Cytotoxicity against HEK293 cells assessed as cell viability at 100 uM after 24 hrs by MTT assay; assay type: cell-based; conditions: human, read-out: Activity; summary of the method: as §3
HepG2 [11] = test: Induction of apoptosis in human HepG2 cells at 10 uM by annexin V-FITC/ethidium homodimer III staining-based flow cytometry relative to control; assay type: functional; summary of the method: as §4
HepG2 [12] = test: Induction of necrosis in human HepG2 cells at 10 uM by annexin V-FITC/ethidium homodimer III staining-based flow cytometry relative to control; assay type: functional; summary of the method: as §4
[13] = Antiproliferative activity against human Caco2 cells assessed as cell viability at 10 uM after 24 hrs by MTT assay; assay type: functional; conditions: Caco-2, 24 h, read-out: Activity; summary of the method: as §2
A549 [14] = test: Induction of necrosis in human A549 cells at 10 uM by annexin V-FITC/ethidium homodimer III staining-based flow cytometry relative to control; assay type: functional; summary of the method: as §4
A549 [15] = test: Induction of apoptosis in human A549 cells at 10 uM by annexin V-FITC/ethidium homodimer III staining-based flow cytometry relative to control; assay type: functional; summary of the method: as §4
Caco-2 [16] = test: Induction of apoptosis in human Caco2 cells at 10 uM by annexin V-FITC/ethidium homodimer III staining-based flow cytometry relative to control; assay type: functional; summary of the method: as §4
MCF7 [17] = test: Induction of apoptosis in human MCF7 cells assessed as increase in caspase 3 activation at IC50 using Ac-Asp-Glu-Val-Asp-pNA as substrate after 24 hrs by colorimetric assay relative to control; assay type: functional
Summary of the method: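 MCF-7 cells were grown in RPMI with 10% fetal calf serum, penicillin and streptomycin at 37 °C under 5% CO2, then seeded at 5 × 10^5 cells/well and treated for 24 h. After the medium was removed, cells were lysed with lysis buffer and shaken for 10 min. Lysate was added to caspase-3 reaction buffer containing diluted substrate. The increase in A405 was read over 30 min and expressed relative to untreated controls.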

Caco-2 [18] = test: Induction of necrosis in human Caco2 cells at 10 uM by annexin V-FITC/ethidium homodimer III staining-based flow cytometry relative to control; assay type: functional; summary of the method: as §4

Structure (SMILES) | IC50 (A549 [1]) [µM] | IC50 (HepG2 [2]) [µM] | IC50 (MCF7 [4]) [µM] | IC50 [3] [µM] | viability at 24 h, 300 µM [5] [%] | viability at 24 h, 200 µM [6] [%] | Activity (MCF7 [7]) [%] | Activity (MCF7 [8]) [%] | IC50 (HEK293) [µM] | viability at 24 h, 10 µM [9] [%] | viability at 24 h, 100 µM [10] [%] | Activity (HepG2 [11]) [%] | Activity (HepG2 [12]) [%] | viability at 10 µM [13] [%] | Activity (A549 [14]) [%] | Activity (A549 [15]) [%] | Activity (Caco-2 [16]) [%] | fold change (FC) (MCF7 [17]) | Activity (Caco-2 [18]) [%]
COc1ccc(C2CC(c3ccc(Cl)cc3)=NN2c2ccc(-c3ccccc3)nn2)c(OC)c1 (stereo not drawn) | > 100 | > 100 | > 100 | > 100 | – | – | – | – | – | – | – | – | – | – | – | – | – | – | –
Fc1ccc(C2CC(c3ccc(Cl)cc3)=NN2c2ccc(-c3ccccc3)nn2)cc1 (stereo not drawn) | > 100 | 10 | 3.75 | > 100 | 68.8 | 75.8 | 1.98 | 32.1 | > 300 | 85.9 | 82.3 | – | – | – | – | – | – | – | –
c1ccc(C2=NN(c3ccc(-c4ccccc4)nn3)C(c3ccccc3)C2)cc1 (stereo not drawn) | > 100 | 10 | 23.8 | 40.9 | – | – | – | – | – | – | – | – | – | – | – | – | – | – | –
Clc1ccc(C2=NN(c3ccc(-c4ccccc4)nn3)C(c3ccc(Cl)cc3)C2)cc1 (stereo not drawn) | > 100 | 10 | 8.8 | > 100 | 76.4 | 79.8 | 0.1 | 39 | > 300 | 85.6 | 81.7 | – | – | – | – | – | – | – | –
COc1ccc(C2=NN(c3ccc(-c4ccccc4)nn3)C(c3cc(OC)c(OC)c(OC)c3)C2)cc1 (stereo not drawn) | > 100 | > 100 | 100 | > 100 | – | – | – | – | – | – | – | – | – | – | – | – | – | – | –
COc1ccc(C2=NN(c3ccc(-c4ccccc4)nn3)C(c3ccc(OC)cc3)C2)cc1 (stereo not drawn) | > 100 | > 100 | 100 | > 100 | – | – | – | – | – | – | – | – | – | – | – | – | – | – | –
FC(F)(F)c1ccc(C2CC(c3ccc(Cl)cc3)=NN2c2ccc(-c3ccccc3)nn2)cc1 (stereo not drawn) | > 100 | 8.33 | 1.67 | 10 | 79.1 | 84.6 | 1.26 | 27.2 | > 300 | 92.7 | 87.7 | 24.8 | 4.97 | 50 | – | – | 13.4 | 5 | 1.87
COc1ccc(C2=NN(c3ccc(-c4ccccc4)nn3)C(c3ccc(F)cc3)C2)cc1 (stereo not drawn) | > 100 | 9.16 | 20 | 18.1 | – | – | – | – | – | – | – | – | – | – | – | – | – | – | –
COc1ccc(C2=NN(c3ccc(-c4ccccc4)nn3)C(c3ccc(Cl)cc3)C2)cc1 (stereo not drawn) | 100 | > 100 | 58 | > 100 | – | – | – | – | – | – | – | – | – | – | – | – | – | – | –
COc1ccc(C2=NN(c3ccc(-c4ccccc4)nn3)C(c3ccc(C(F)(F)F)cc3)C2)cc1 (stereo not drawn) | > 100 | > 100 | 46.8 | 65 | – | – | – | – | – | – | – | – | – | – | – | – | – | – | –
COc1cccc2c1C(=O)c1c(O)c3c(c(O)c1C2=O)C[C@@](O)(C(=O)CO)C[C@@H]3O[C@H]1C[C@H](N)[C@H](O)[C@H](C)O1 [DOXORUBICIN] | – | – | – | 3 | – | – | – | – | – | – | – | – | – | – | – | – | – | – | –

The next lines start with results.

IC50 (A549 [1]) [µM] | IC50 (HepG2 [2]) [µM] | IC50 (MCF7 [4]) [µM] | Structure (SMILES) | IC50 [3] [µM] | viability at 24 h, 300 µM [5] [%] | viability at 24 h, 200 µM [6] [%] | Activity (MCF7 [7]) [%] | Activity (MCF7 [8]) [%] | IC50 (HEK293) [µM] | viability at 24 h, 10 µM [9] [%] | viability at 24 h, 100 µM [10] [%] | Activity (HepG2 [11]) [%] | Activity (HepG2 [12]) [%] | viability at 10 µM [13] [%] | Activity (A549 [14]) [%] | Activity (A549 [15]) [%] | Activity (Caco-2 [16]) [%] | fold change (FC) (MCF7 [17]) | Activity (Caco-2 [18]) [%]
83.3 | > 100 | 100 | COc1cc(C2CC(c3ccc(Cl)cc3)=NN2c2ccc(-c3ccccc3)nn2)cc(OC)c1OC (stereo not drawn) | > 100 | – | – | – | – | – | – | – | – | – | – | – | – | – | – | –
89.2 | 8.42 | 100 | Fc1ccc(C2CC(c3ccccc3)=NN2c2ccc(-c3ccccc3)nn2)cc1 (stereo not drawn) | 10 | 78.6 | 86.3 | – | – | > 300 | 93.7 | 91.9 | 30.5 | 8.84 | 50 | – | – | – | – | –
96.7 | 8.75 | 10 | Clc1ccc(C2=NN(c3ccc(-c4ccccc4)nn3)C(c3ccccc3)C2)cc1 (stereo not drawn) | 100 | 71.6 | 78.1 | – | – | > 300 | 84 | 81.6 | 22.7 | 23.45 | – | – | – | – | – | –
100 | 6.31 | 100 | Clc1ccc(C2CC(c3ccccc3)=NN2c2ccc(-c3ccccc3)nn2)cc1 (stereo not drawn) | 100 | 74 | 88.3 | – | – | > 300 | 96.6 | 91.2 | 44.4 | 4.4 | – | – | – | – | – | –
83.8 | 100 | 70 | COc1cc(C2CC(c3ccccc3)=NN2c2ccc(-c3ccccc3)nn2)cc(OC)c1OC (stereo not drawn) | > 100 | – | – | – | – | – | – | – | – | – | – | – | – | – | – | –
100 | > 100 | 100 | COc1ccc(C2=NN(c3ccc(-c4ccccc4)nn3)C(c3ccc(OC)cc3OC)C2)cc1 (stereo not drawn) | > 100 | – | – | – | – | – | – | – | – | – | – | – | – | – | – | –
9.16 | 10 | 100 | FC(F)(F)c1ccc(C2CC(c3ccccc3)=NN2c2ccc(-c3ccccc3)nn2)cc1 (stereo not drawn) | 50 | 70.8 | 82.3 | – | – | > 300 | 89.8 | 86.2 | – | – | – | 11.11 | 46.6 | – | – | –
9.56 | 100 | > 100 | COc1ccc(C2CC(c3ccccc3)=NN2c2ccc(-c3ccccc3)nn2)c(OC)c1 (stereo not drawn) | > 100 | 74.2 | 81.1 | – | – | > 300 | 85.2 | 82.9 | – | – | – | 1.04 | 27 | – | – | –
91.7 | > 100 | 100 | COc1ccc(C2CC(c3ccccc3)=NN2c2ccc(-c3ccccc3)nn2)cc1 (stereo not drawn) | > 100 | – | – | – | – | – | – | – | – | – | – | – | – | – | – | –
75.9 | > 100 | > 100 | COc1ccc(C2=NN(c3ccc(-c4ccccc4)nn3)C(c3ccccc3)C2)cc1 (stereo not drawn) | > 100 | – | – | – | – | – | – | – | – | – | – | – | – | – | – | –
100 | > 100 | 100 | COc1ccc(C2CC(c3ccc(Cl)cc3)=NN2c2ccc(-c3ccccc3)nn2)cc1 (stereo not drawn) | > 100 | – | – | – | – | – | – | – | – | – | – | – | – | – | – | –
